# Laboratory results published in ChEMBL document CHEMBL2157983 (Bioorg Med Chem Lett, 2011).
# Experiments:
# V79 [1] = assay: Antiproliferative activity against Chinese hamster V79 cells assessed as reduction in cell number after 72 hrs; format: cell-based; conditions: Cricetulus griseus, V79, 72 h
# Procedure, shortened: (§1)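 V79 cells carrying vector only served as the control line. The NTR+ line carried a bicistronic construct encoding E. coli nfsB with a puromycin selection marker. Cells were exposed to drug for 72 h. […] The ratio is IC50 in NTR− cells divided by IC50 in NTR+ cells.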
# Leishmania major = assay: Trypanocidal activity against Leishmania major promastigote forms infected in sandfly gut assessed as inhibition of parasite growth; format: functional, organism-based
# V79 [2] = assay: Ratio of IC50 for Chinese hamster V79 cells to IC50 for Chinese hamster V79 cells transfected with Escherichia coli nitroreductase nfsB; parameters: species or system Cricetulus griseus; procedure, shortened: as §1
# V79 [3] = assay: Antiproliferative activity against Chinese hamster V79 cells transfected with Escherichia coli nitroreductase nfsB assessed as reduction in cell number after 72 hrs; format: functional, cell-based; conditions: Cricetulus griseus, V79, 72 h; procedure, shortened: as §1
# SK-OV-3 [4] = assay: Antiproliferative activity against human SKOV3 cells after 18 hrs assessed as reduction in cell number; format: functional, cell-based; conditions: SK-OV-3, 18 h
# Procedure, shortened: (§2)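 Untransfected parental SKOV3 cells were compared with SKOV3 cells expressing E. coli nfsB. Drug exposure lasted 18 h. […] The ratio is IC50 in NTR− cells divided by IC50 in NTR+ cells.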
# SK-OV-3 [5] = assay: Antiproliferative activity against human SKOV3 cells transfected with Escherichia coli nitroreductase nfsB assessed as reduction in cell number after 18 hrs; format: functional, cell-based; conditions: SK-OV-3, 18 h; procedure, shortened: as §2
# Escherichia coli = assay: Activity of Escherichia coli nitroreductase nfsB assessed as NADH oxidation per mg of protein
# Procedure, shortened: (§3)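 Substrate activity reported as the initial velocity of NADH oxidation (nmol/min/mg) with either E. coli nfsB or T. brucei nitroreductase (TbNTR). The reaction was followed by the change in absorbance at 340 nm.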
# SK-OV-3 [6] = assay: Ratio of IC50 for human SKOV3 cells to IC50 for human SKOV3 cells transfected with Escherichia coli nitroreductase nfsB; format: functional; procedure, shortened: as §2
# Trypanosoma brucei [7] = assay: Trypanocidal activity against of Trypanosoma brucei bloodstream trypomastigote forms assessed as inhibition of parasite growth; format: functional, organism-based
# Trypanosoma brucei [8] = assay: Activity of Trypanosoma brucei NTR assessed as NADH oxidation per mg of protein; procedure, shortened: as §3
# SK-OV-3 [9] = assay: Antiproliferative activity against human SKOV3 cells with mixed population of 25% NTR(+) cells and 75% NTR(-) cells assessed as reduction in cell number after 18 hrs; format: functional, cell-based; conditions: SK-OV-3, 18 h
# Procedure, shortened: (§4)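 Drug exposure lasted 18 h. BE50 is the percentage of NTR+ cells in the mix needed to give an IC50 at the log-scale (geometric) midpoint between the IC50s of pure NTR+ and pure NTR− cultures.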
# SK-OV-3 [10] = assay: Antiproliferative activity against human SKOV3 cells with mixed population of 25% NTR(+) cells and 75% NTR(-) cells assessed as bystander effect by measuring mixed population of NTR(+) and NTR (-) cells to produce an IC50 midway on log scale between those in either NTR(+) or NTR(-) cells alone after 18 hrs; format: functional; procedure, shortened: as §4
# Trypanosoma brucei [11] = assay: Ratio of 4-nitrobenzyl phosphoramide mustard IC50 to compound IC50 for Trypanosoma brucei bloodstream trypomastigote forms; format: functional
SMILES,IC50 (V79 [1]) [µM],IC50 (Leishmania major) [µM],Ratio IC50 (V79 [2]),IC50 (V79 [3]) [µM],IC50 (SK-OV-3 [4]) [µM],IC50 (SK-OV-3 [5]) [µM],Activity (Escherichia coli) [nmol/min],Ratio IC50 (SK-OV-3 [6]),IC50 (Trypanosoma brucei [7]) [µM],Activity (Trypanosoma brucei [8]) [nmol/min],IC50 (SK-OV-3 [9]) [µM],Activity (SK-OV-3 [10]) [%],Ratio IC50 (Trypanosoma brucei [11])
NP(=O)(OCc1ccc([N+](=O)[O-])cn1)N(CCCl)CCCl (centres undefined),75,8.3,8333,0.009,,,,,,,,,
NC(=O)c1cc(COP(N)(=O)N(CCCl)CCCl)ccc1[N+](=O)[O-] (centres undefined),> 100,,>3330,0.03,> 1000,6.75,211,>150,,,,,
Cc1cc(COP(N)(=O)N(CCCl)CCCl)ccc1[N+](=O)[O-] (centres undefined),48,> 30,16000,0.003,477,0.45,894,1060,> 10,158,,,
NP(=O)(OCc1ccc([N+](=O)[O-])c(F)c1)N(CCCl)CCCl (centres undefined),48,9.05,16000,0.003,246,0.21,,1200,> 10,1120,0.48,4.2,
NP(=O)(OCc1ccc([N+](=O)[O-])cc1)N(CCCl)CCCl (centres undefined),59,> 30,73750,0.0008,943,0.099,1280,9520,> 10,246,0.98,5.6,
NP(=O)(OCc1ccccc1[N+](=O)[O-])N(CCCl)CCCl (centres undefined),> 100,> 30,>556,0.18,> 1000,5.23,256,>190,> 10,19,,,
NP(=O)(OCc1cccc([N+](=O)[O-])c1)N(CCCl)CCCl (centres undefined),> 100,> 30,>385,0.26,947,55,683,17,> 10,369,,,
C[C@H](OP(N)(=O)N(CCCl)CCCl)c1ccc([N+](=O)[O-])cc1 (some centres undefined),65,> 30,32500,0.002,> 1000,0.49,916,>2000,> 10,52,,,
NC(=O)Cc1cc([N+](=O)[O-])ccc1COP(N)(=O)N(CCCl)CCCl (centres undefined),> 100,,>2000,0.05,> 100,1.1,,>90,,,,,
C[C@@H](OP(N)(=O)N(CCCl)CCCl)c1ccc([N+](=O)[O-])cc1 (some centres undefined),57,> 30,28500,0.002,> 1000,0.28,1400,>3500,> 10,34,,,
NC(=O)c1cc([N+](=O)[O-])ccc1COP(N)(=O)N(CCCl)CCCl (centres undefined),> 100,,>2500,0.04,> 100,0.8,,>125,,,,,
NP(=O)(OCc1ccc([N+](=O)[O-])cc1C(F)(F)F)N(CCCl)CCCl (centres undefined),50,5.88,12500,0.004,172,0.31,,570,7.97,,1.01,2.8,
NP(=O)(OCc1ccc([N+](=O)[O-])cc1)N(CCBr)CCBr (centres undefined),6,,60000,0.0001,1100,0.09,,12244,,,,,
COc1cc(COP(N)(=O)N(CCCl)CCCl)ccc1[N+](=O)[O-] (centres undefined),48,> 30,16000,0.003,641,0.44,2440,1460,> 10,0,,,
NP(=O)(OCc1ccc([N+](=O)[O-])cc1F)N(CCCl)CCCl (centres undefined),49,4.72,122750,0.0004,266,0.08,,3290,9.54,,0.37,3.9,
COC(=O)c1cc(COP(N)(=O)N(CCCl)CCCl)ccc1[N+](=O)[O-] (centres undefined),69,,690,0.1,435,0.43,167,1000,,,,,
COc1cc([N+](=O)[O-])ccc1COP(N)(=O)N(CCCl)CCCl (centres undefined),41,15.6,82000,0.0005,,,6980,,> 10,239,,,
NP(=O)(OCc1c(F)cc([N+](=O)[O-])cc1F)N(CCCl)CCCl (centres undefined),17,1.29,20880,0.0008,257,0.17,,1520,0.99,1450,1.37,9.2,485
NP(=O)(OCc1ccc([N+](=O)[O-])cc1Cl)N(CCCl)CCCl (centres undefined),26,3.1,13100,0.002,140,0.12,,1120,9.14,,0.54,3.2,425
